This note sets out measurements from ChEMBL document CHEMBL1145389, “Total synthesis and biological evaluation of C16 analogs of (-)-dictyostatin” (2007).

One experiment deals with HeLa. Description: Increase in cellular tubulin polymer mass in HeLa cells assessed as minimum detectable effective concentration after 21 hrs. In kind it is functional, Homo sapiens. In outline:
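HeLa cells exposed continuously for 21 h; lowest concentration producing a detectable rise in cellular tubulin polymer mass recorded as MDEC.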

A further experiment concerns 1A9. The experiment in a line: Growth inhibition of human 1A9 cells after 72 hrs. The note with it: 1A9, 72 h. In kind it is functional. In outline:
(§1)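 GI50 determined after 72 h continuous exposure to test agent in ovarian carcinoma 1A9 cells and in paclitaxel-resistant 1A9 clones carrying mutant β-tubulin (Ptx10, βPhe270→Val; Ptx22, βAla364→Thr).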

Another experiment concerns 1A9/ptx-10. The experiment in a line: Growth inhibition of beta tubulin Phe270Val mutant expressing human 1A9/Ptx10 cells after 72 hrs. In kind it is functional. The following applies: 1A9/ptx-10, 72 h. In outline: as §1
Another experiment deals with 1A9/ptx-22. The experiment in a line: Growth inhibition of beta tubulin A364T mutant expressing human 1A9/Ptx22 cells after 72 hrs. In kind it is functional. The following applies: 1A9/ptx-22, 72 h. In outline: as §1
The species entered for experiment [1] is Bos taurus. The experiment in a line: Displacement of [3H]paclitaxel from bovine brain tubulin at 4 uM. In outline:
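Competition at 37 °C: 4 µM test agent against 2 µM [³H]paclitaxel for binding to microtubules assembled from 2 µM bovine brain tubulin with 20 µM dideoxyGTP; reported as percent competition.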
(In general: Loss of bound radioactivity is the signal in a displacement assay; it reports binding, not function.)

The species entered for experiment [2] is Bos taurus. The experiment in a line: Induction of bovine brain tubulin polymerization at 10 uM relative to paclitaxel.

Some results are limits rather than exact numbers.

The GI50 is the concentration giving 50% growth inhibition. A higher GI50 goes with less potent growth inhibition. For `C=C/C=C\[C@H](C)[C@H](O)[C@@H](C)[C@H]1CC[C@@H](C)C[C@H](C)[C@@H](O)[C@@H](C)/C=C\[C@@H](O)C[C@H](O)[C@H](C)/C=C/C=C\C(=O)O1`, the Activity with HeLa was greater than 5000 nM; in the experiment filed under Bos taurus [1] it was 4%. The GI50 came out at 7800 nM in the experiment on 1A9, 44200 nM in the experiment on 1A9/ptx-10 and 53800 nM in the experiment with 1A9/ptx-22. The compound also had a % tubulin polymerization in the experiment listed under Bos taurus [2] of 3%.
Take `C=C/C=C\[C@H](C)[C@@H]1OC(=O)/C=C\C=C\[C@@H](C)[C@@H](O)C[C@@H](O)/C=C\[C@H](C)[C@H](O)[C@@H](C)/C=C\CC[C@@H](O)[C@@H]1C`: the Activity was greater than 5000 nM with HeLa and 11% in the experiment filed under Bos taurus [1]. Further, the GI50 in the experiment with 1A9 is 4260 nM; in the experiment on 1A9/ptx-10, 19300 nM; with 1A9/ptx-22, 4600 nM. In the experiment filed under Bos taurus [2], this compound showed a % tubulin polymerization of 1%.
On to `C=C/C=C\[C@H](C)[C@H](OC(N)=O)[C@@H](C)[C@H](O)[C@@H](C)C/C=C\[C@H](C)[C@@H](O)[C@@H](C)/C=C\[C@@H](O)C[C@@H]1OC(=O)[C@H](C)[C@@H](O)[C@H]1C`, for which the Activity with HeLa is 29 nM; in the experiment listed under Bos taurus [1], 75%. Besides, the values for the 50% growth inhibitory concentration (GI50) in the experiment with 1A9, in the experiment on 1A9/ptx-10 and in the experiment on 1A9/ptx-22 were 3.7 nM, 33 nM and 30 nM, respectively.
On to `C=C/C=C\[C@H](C)[C@@H]1OC(=O)/C=C\C=C\[C@@H](C)[C@@H](O)C[C@H](O)/C=C\[C@H](C)[C@H](O)[C@@H](C)/C=C\CC[C@@H](O)[C@@H]1C`, for which the Activity in the experiment on HeLa was 11 nM; in the experiment filed under Bos taurus [1], 38%. In addition, the GI50 in the experiment on 1A9 was found to be 8.3 nM; in the experiment on 1A9/ptx-10 it was 942 nM; in the experiment with 1A9/ptx-22 it was 62 nM. The compound also had a % tubulin polymerization in the experiment listed under Bos taurus [2] of 107%.
Turning to `C=C/C=C\[C@H](C)[C@@H]1OC(=O)/C=C\C=C\[C@@H](C)[C@@H](O)C[C@H](O)/C=C\[C@H](C)[C@H](O)[C@@H](C)CCCC[C@@H](O)[C@@H]1C`, the results for the Activity in the experiment on HeLa and in the experiment listed under Bos taurus [1] were 25 nM and 48%, respectively. Further, the GI50 with 1A9 was found to be 0.41 nM; with 1A9/ptx-10, 470 nM; with 1A9/ptx-22, 5.6 nM. For the same compound, in the experiment listed under Bos taurus [2], the % tubulin polymerization amounted to 91%.
As to `C=C/C=C\[C@H](C)[C@@H]1OC(=O)/C=C\C=C\[C@@H](C)[C@@H](O)C[C@H](O)/C=C\[C@H](C)[C@H](O)[C@@H](C)C[C@@H](C)CC[C@@H](O)[C@@H]1C` [DICTYOSTATIN], the values for the Activity with HeLa and in the experiment listed under Bos taurus [1] were 5.4 nM and 75%, respectively. The GI50 turned out to be 0.69 nM in the experiment with 1A9, 3.2 nM in the experiment with 1A9/ptx-10 and 1.3 nM in the experiment on 1A9/ptx-22.
Turning to `C=C/C=C\[C@H](C)[C@@H]1OC(=O)/C=C\C=C\[C@@H](C)[C@@H](O)C[C@H](O)/C=C\[C@H](C)[C@H](O)[C@@H](C)C[C@H](C)CC[C@@H](O)[C@@H]1C`, the Activity came out at 1280 nM in the experiment on HeLa and 11% in the experiment listed under Bos taurus [1]. For the same compound, the results for the GI50 in the experiment with 1A9, with 1A9/ptx-10 and with 1A9/ptx-22 were 61 nM, 862 nM and 543 nM, respectively. Besides, the % tubulin polymerization in the experiment listed under Bos taurus [2] was found to be 9%.
As to `CC(=O)O[C@H]1C(=O)[C@@]2(C)[C@H]([C@H](OC(=O)c3ccccc3)[C@]3(O)C[C@H](OC(=O)[C@H](O)[C@@H](NC(=O)c4ccccc4)c4ccccc4)C(C)=C1C3(C)C)[C@]1(OC(C)=O)CO[C@@H]1C[C@@H]2O` [PACLITAXEL], the Activity in the experiment with HeLa is 5.2 nM. Also, the GI50 was found to be 0.71 nM in the experiment with 1A9, 64 nM with 1A9/ptx-10 and 51 nM in the experiment with 1A9/ptx-22. In the experiment listed under Bos taurus [2], this compound came in with a % tubulin polymerization of 100%.
With `C=C/C=C\[C@H](C)[C@H](O)[C@H](C)[C@@H]1CC/C=C\[C@H](C)[C@@H](O)[C@@H](C)/C=C\[C@H](O)C[C@H](O)[C@H](C)/C=C\C=C\C(=O)O1`, the Activity with HeLa is greater than 5000 nM; in the experiment listed under Bos taurus [1], 7%. In addition, the figures for the GI50 in the experiment on 1A9, with 1A9/ptx-10 and in the experiment on 1A9/ptx-22 were greater than 50000 nM, 32700 nM and greater than 50000 nM, respectively. The % tubulin polymerization in the experiment filed under Bos taurus [2] was 6%.
Regarding `C=C/C=C\[C@H](C)[C@H](OC(N)=O)[C@@H](C)[C@H](O)[C@@H](C)C/C(C)=C\[C@H](C)[C@@H](O)[C@@H](C)/C=C\[C@@H](O)C[C@@H]1OC(=O)[C@H](C)[C@@H](O)[C@H]1C` [DISERMOLIDE], the figures for the Activity in the experiment on HeLa and in the experiment filed under Bos taurus [1] were 65 nM and 76%, respectively. The results for the GI50 in the experiment with 1A9, in the experiment on 1A9/ptx-10 and with 1A9/ptx-22 were 1.7 nM, 6.2 nM and 7 nM, respectively. Moreover, in the experiment listed under Bos taurus [2], the % tubulin polymerization was determined as 148%.
Take `C=C/C=C\[C@H](C)[C@@H]1OC(=O)/C=C/C=C/[C@@H](C)[C@@H](O)C[C@H](O)/C=C\[C@H](C)[C@H](O)[C@@H](C)/C=C\CC[C@@H](O)[C@@H]1C`: the Activity came out at 647 nM with HeLa and 5% in the experiment filed under Bos taurus [1]. The GI50 worked out at 210 nM in the experiment on 1A9, 23700 nM with 1A9/ptx-10 and 847 nM in the experiment on 1A9/ptx-22. The compound also returned a % tubulin polymerization in the experiment filed under Bos taurus [2] of 10%.
